According to ChEMBL document CHEMBL2046398, “Optimization of (2,3-dihydro-1-benzofuran-3-yl)acetic acids: discovery of a non-free fatty acid-like, highly bioavailable G protein-coupled receptor 40/free fatty acid receptor 1 agonist as a glucose-dependent insulinotropic agent” (J Med Chem, 2012):
Calls of active or inactive are those of the source. No cut-off for these calls is given here.

Experiments:
[1] = molecular target: T1, Free fatty acid receptor 1 (Homo sapiens, UniProt O14842); test: Displacement of 3-[4-({2',6'-dimethyl-6-[(4-[3H])-phenylmethoxy]biphenyl-3-yl}methoxy)phenyl]propanoic acid from human GPR40 expressed in CHO cells after 90 mins by liquid scintillation counting in the presence of 0.2% BSA; type: cell-based
T1 sequence (O14842 whole entry): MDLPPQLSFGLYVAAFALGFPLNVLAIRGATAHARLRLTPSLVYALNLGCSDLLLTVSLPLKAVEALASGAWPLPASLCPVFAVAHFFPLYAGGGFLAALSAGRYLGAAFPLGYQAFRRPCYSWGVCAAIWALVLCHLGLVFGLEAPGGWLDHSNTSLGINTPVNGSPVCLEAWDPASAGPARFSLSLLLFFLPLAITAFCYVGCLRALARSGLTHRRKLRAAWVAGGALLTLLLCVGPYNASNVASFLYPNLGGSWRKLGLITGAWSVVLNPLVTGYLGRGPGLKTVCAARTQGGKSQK
Procedure, shortened: (§1)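 Membranes came from CHO lines stably expressing human or rat GPR40/FFA1. Assay buffer was 25 mmol/L Tris-HCl pH 7.5 with 5 mmol/L EDTA, protease inhibitors, 0.05% CHAPS and 0.2% fatty-acid-free BSA. Compounds competed with 2 or 6 nmol/L tritiated phenylpropanoic acid ligand for 90 min at room temperature. Bound ligand was filtered and counted by scintillation. Nonspecific binding used 10 μmol/L unlabeled ligand. IC50 was converted to Ki by Cheng–Prusoff using the measured Kd.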

[2] = Lipophilicity, log D of the compound at pH 7.4 by HPLC analysis; type: physicochemical; settings: buffer
Procedure, shortened: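 Log D at pH 7.4 was estimated from HPLC relative retention time against standard compounds.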

[3] = system: HepG2; test: Induction of apoptosis in human HepG2 cells assessed as caspase 3/7 activity at 30 uM after 1 day by CaspaseGlo assay relative to staurosporine; type: cell-based; settings: hepg2, 24 h
Procedure, shortened: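 HepG2 cells were seeded at 2 × 10⁴ cells/well. They were exposed to compounds for 1 day in DMEM with 0.5% FBS, 2 mM L-glutamine and 1 mM pyruvate. Caspase-3/7 was read by Caspase-Glo luminescence, n = 3. Values are % = (RLU compound − RLU 1% DMSO)/(RLU 30 μM staurosporine − RLU 1% DMSO) × 100.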

[4] = molecular target: Free fatty acid receptor 1 (Rattus norvegicus, UniProt Q8K3T4); test: Displacement of 3-[4-({2',6'-dimethyl-6-[(4-[3H])-phenylmethoxy]biphenyl-3-yl}methoxy)phenyl]propanoic acid from rat GPR40 expressed in CHO cells after 90 mins by liquid scintillation counting in the presence of 0.2%BSA; type: cell-based; procedure, shortened: as §1
Free fatty acid receptor 1 (Rattus norvegicus, UniProt Q8K3T4), sequence (Q8K3T4 whole entry): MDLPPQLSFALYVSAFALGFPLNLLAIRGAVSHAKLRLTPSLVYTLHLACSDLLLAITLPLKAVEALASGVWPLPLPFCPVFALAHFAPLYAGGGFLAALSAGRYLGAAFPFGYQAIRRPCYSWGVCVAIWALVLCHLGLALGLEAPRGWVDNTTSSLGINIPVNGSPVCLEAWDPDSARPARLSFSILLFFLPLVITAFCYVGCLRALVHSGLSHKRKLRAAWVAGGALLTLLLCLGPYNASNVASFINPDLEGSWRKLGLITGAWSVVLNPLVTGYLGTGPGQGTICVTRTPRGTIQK

[5] = molecular target: T1, Free fatty acid receptor 1; test: Agonist activity at human GP40 receptor expressed in CHO cells assessed as increase in intracellular calcium level for 90 secs by FLIPR assay in the presence of 0.1% BSA; type: functional, cell-based
[6] = molecular target: T1, Free fatty acid receptor 1; test: Agonist activity at human GP40 receptor expressed in CHO cells assessed as increase in intracellular calcium level at 10 uM for 90 secs by FLIPR assay in the presence of 0.1% BSA relative to gamma-linolenic acid; type: functional, cell-based
Procedure, shortened: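 CHO dhfr cells stably expressing human GPR40/FFA1 (NM_005303) plated overnight at 37 °C, 5% CO₂, then loaded 60 min at 37 °C with Fluo 4 AM (2.5 μg/mL), 2.5 mmol/L probenecid and 0.1% fatty acid-free BSA. Ca²⁺ rise after compound addition read on FLIPR Tetra for 90 s. Activity = (test − vehicle)/(10 μM γ-linolenic acid − vehicle) × 100.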

[7] = system: Rattus norvegicus; test: Insulinotropic activity in po dosed fasted Wistar fatty rat assessed as […] administered 1 hr prior to glucose-challenge by oral glucose tolerance test relative to vehicle control; type: functional
Procedure, shortened: (§2)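 Female Wistar fatty rats, 12–17 weeks old, were fasted overnight. They were dosed orally with compound in 0.5% methylcellulose 1 h (1 mg/kg) or 4 h (3 mg/kg) before a 1 g/kg oral glucose load. Plasma glucose was sampled to 120 min, n = 6. Effective dose was defined by statistical significance on plasma glucose AUC versus vehicle.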

[8] = system: Rattus norvegicus; test: Insulinotropic activity in po dosed fasted Wistar fatty rat assessed as […] administered 4 hr prior to glucose-challenge by oral glucose tolerance test relative to vehicle control; type: functional; procedure, shortened: as §2

| SMILES | Ki [1] [nM] | logD [2] | Activity [3] [%] | Ki [4] [nM] | EC50 [5] [nM] | Efficacy [6] [%] | ED [7] | ED [8] |
| --- | --- | --- | --- | --- | --- | --- | --- | --- |
| Cc1cc(OC2CCS(=O)(=O)CC2)cc(C)c1-c1cccc(COc2ccc3c(c2)OC[C@@H]3CC(=O)O)c1 | 300 | 2.84 | 1.3 | 510 | 290 | 103 |  |  |
| Cc1cc(OCCCS(C)(=O)=O)c(F)c(C)c1-c1cccc(COc2ccc3c(c2)OC[C@H]3CC(=O)O)c1 | 18 | 2.68 | -1.1 | 200 | 16 | 104 | 1 mg/kg | 3 mg/kg |
| Cc1c(C)c(-c2cccc(COc3ccc4c(c3)OC[C@H]4CC(=O)O)c2)c(C)c(C)c1OCCCS(C)(=O)=O | 33 | 3.12 | -1.1 | 120 | 18 | 104 |  |  |
| Cc1cc(OC2CCS(=O)(=O)CC2)cc(C)c1-c1cccc(COc2ccc3c(c2)OCC3CC(=O)O)c1 (racemic) | 83 | 2.77 | 0.4 | 210 | 39 | 103 |  |  |
| Cc1cc(OCC2(O)CCS(=O)(=O)CC2)cc(C)c1-c1cccc(COc2ccc3c(c2)OC[C@H]3CC(=O)O)c1 | 24 | 2.43 | -1.8 | 170 | 13 | 107 | inactive | 3 mg/kg |
| Cc1cc(OCCCS(C)(=O)=O)cc(C)c1-c1cccc(COc2ccc3c(c2)OC[C@H]3CC(=O)O)c1 |  | 2.58 | -2.1 |  |  |  |  |  |
| Cc1cc(OCCCN2CCCC2=O)cc(C)c1-c1cccc(COc2ccc3c(c2)OC[C@H]3CC(=O)O)c1 | 31 | 3.22 | 3.9 | 170 | 17 | 107 |  |  |
| Cc1cc(OCC2(C)COC2)cc(C)c1-c1cccc(COc2ccc3c(c2)OCC3CC(=O)O)c1 (racemic) | 21 | 3.86 | 23.6 | 83 | 24 | 103 |  |  |
| CCOCCOc1cc(C)c(-c2cccc(COc3ccc4c(c3)OC[C@H]4CC(=O)O)c2)c(C)c1 |  | 3.86 | 1.5 | 240 |  | 103 |  |  |
| Cc1nc(C)c(COc2cc(C)c(-c3cccc(COc4ccc5c(c4)OC[C@H]5CC(=O)O)c3)c(C)c2)s1 | 12 | 4.27 | 23.1 | 360 | 18 | 107 |  |  |
| Cc1c(C)c(-c2cccc(COc3ccc4c(c3)OC[C@H]4CC(=O)O)c2)c(C)c(C)c1OC1CCS(=O)(=O)CC1 | 40 | 3.35 | 12.3 | 400 | 29 | 104 |  |  |
| CCOCCOc1cc(C)c(-c2cccc(COc3ccc4c(c3)OCC4CC(=O)O)c2)c(C)c1 (racemic) |  | 3.83 | 3.2 | 300 |  | 103 |  |  |
| Cc1cc(OC2CCN(C)CC2)cc(C)c1-c1cccc(COc2ccc3c(c2)OC[C@H]3CC(=O)O)c1.Cl | 8.8 | 3.1 | -1.3 | 66 | 19 | 107 |  | inactive |
| CCc1cc(OCCCS(C)(=O)=O)cc(CC)c1-c1cccc(COc2ccc3c(c2)OC[C@H]3CC(=O)O)c1 | 11 | 3.17 | 12.4 | 56 | 17 | 104 |  |  |
| CCOCCOc1cc(C)c(-c2cccc(COc3ccc4c(c3)OC[C@@H]4CC(=O)O)c2)c(C)c1 |  | 3.86 | 10.5 | 7400 |  | 103 |  |  |
| Cc1cc(OCCCS(C)(=O)=O)c(Cl)c(C)c1-c1cccc(COc2ccc3c(c2)OC[C@H]3CC(=O)O)c1 | 19 | 3.07 | 8.3 | 110 | 16 | 104 |  |  |
| Cc1cc(OCc2cccc3nccn23)cc(C)c1-c1cccc(COc2ccc3c(c2)OC[C@H]3CC(=O)O)c1 | 15 | 3.8 | 17.7 | 190 | 17 | 107 |  |  |
| Cc1cc(OCC2(C)COC2)cc(C)c1-c1cccc(COc2ccc3c(c2)OC[C@H]3CC(=O)O)c1 | 25 | 3.88 | 21.1 | 110 | 18 | 103 |  |  |
| Cc1c(Cl)c(OCCCS(C)(=O)=O)c(Cl)c(C)c1-c1cccc(COc2ccc3c(c2)OC[C@H]3CC(=O)O)c1 | 12 | 3.53 | 16.1 | 59 | 17 | 104 |  |  |
| Cc1cc(OC2CCS(=O)(=O)CC2)c(F)c(C)c1-c1cccc(COc2ccc3c(c2)OC[C@H]3CC(=O)O)c1 | 31 | 2.95 | 7.9 | 270 | 19 | 104 |  |  |
| CCS(=O)(=O)CCOc1cc(C)c(-c2cccc(COc3ccc4c(c3)OC[C@H]4CC(=O)O)c2)c(C)c1 | 37 | 2.73 | -1.3 | 170 | 14 | 107 |  | 3 mg/kg |
| Cc1cc(OCC2(C)COC2)cc(C)c1-c1cccc(COc2ccc3c(c2)OC[C@@H]3CC(=O)O)c1 | 270 | 3.88 | 20.9 | 2200 | 270 | 103 |  |  |
| Cc1cc(OC2CCS(=O)(=O)CC2)cc(C)c1-c1cccc(COc2ccc3c(c2)OC[C@H]3CC(=O)O)c1 | 36 | 2.75 | -2.5 | 170 | 22 | 103 | 1 mg/kg | 3 mg/kg |
